Data published in ChEMBL document CHEMBL3351593, “Potent nonimmunosuppressive cyclophilin inhibitors with improved pharmaceutical properties and decreased transporter inhibition” (J Med Chem, 2014).

How the values were obtained:
[1] = molecular target: Peptidyl-prolyl cis-trans isomerase A (Homo sapiens, UniProt P62937); assay: Binding affinity to human cyclophilin A by surface plasmon resonance method
Cytochrome P450 2C8 = molecular target: T1, Cytochrome P450 2C8 (Homo sapiens, UniProt P10632); assay: Inhibition of CYP2C8 (unknown origin); assay type: ADME
T1 sequence (P10632 whole entry): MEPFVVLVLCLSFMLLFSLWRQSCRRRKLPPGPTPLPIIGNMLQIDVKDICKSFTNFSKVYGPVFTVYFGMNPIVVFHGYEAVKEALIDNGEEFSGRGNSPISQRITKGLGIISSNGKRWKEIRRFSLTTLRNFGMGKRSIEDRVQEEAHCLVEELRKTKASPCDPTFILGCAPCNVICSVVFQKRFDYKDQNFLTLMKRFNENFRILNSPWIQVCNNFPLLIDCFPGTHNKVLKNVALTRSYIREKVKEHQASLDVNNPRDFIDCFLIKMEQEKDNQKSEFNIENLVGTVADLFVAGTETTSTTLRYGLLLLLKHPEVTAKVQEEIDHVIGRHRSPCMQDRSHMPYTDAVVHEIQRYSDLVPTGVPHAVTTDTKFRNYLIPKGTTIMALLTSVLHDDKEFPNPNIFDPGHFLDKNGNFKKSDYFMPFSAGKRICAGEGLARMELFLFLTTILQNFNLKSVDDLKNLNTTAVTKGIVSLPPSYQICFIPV

Cytochrome P450 3A4 = Cytochrome P450 3A4 (Homo sapiens, UniProt P08684); assay: Inhibition of CYP3A4 (unknown origin); assay type: ADME
Cytochrome P450 2D6 = Cytochrome P450 2D6 (Homo sapiens, UniProt P10635); assay: Inhibition of CYP2D6 (unknown origin); assay type: ADME
Cytochrome P450 2C19 = Cytochrome P450 2C19 (Homo sapiens, UniProt P33261); assay: Inhibition of […] (unknown origin); assay type: ADME
Hepatitis C virus = assay: Antiviral activity against HCV subtype 1b in human Huh7.5 cells expressing subgenomic HCV replicons and coexpressing luciferase reporter gene in presence of 40% human serum; assay type: functional, cell-based, Hepacivirus hominis; settings: genotype 1b, Huh-7
Procedure, shortened: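 Genotype 1b luciferase replicon in Huh7.5 cells with 40% human serum added to the assay medium, in phenol red-free DMEM without G418. Sixteen half-log dilutions in triplicate. Luciferase read after 72 h relative to DMSO-treated cells, giving EC50.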

[2] = Cytotoxicity against human MT4 cells by CDCF probe based assay; assay type: cell-based
[3] = molecular target: ATP-binding cassette sub-family C member 2 (Homo sapiens, UniProt Q92887); assay: Inhibition of human MRP2 expressed in Sf9 cells inside out vesicles using CDCF substrate
Procedure, shortened: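 Inside-out vesicles from baculovirus-infected Sf9 cells expressing hMRP2, with CDCF as probe. ATP-dependent uptake taken as uptake with ATP minus uptake with AMP. Remaining activity calculated as uptake with inhibitor divided by uptake without, and the inhibition value derived from that.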

[4] = molecular target: T2, Broad substrate specificity ATP-binding cassette transporter ABCG2 (Homo sapiens, UniProt Q9UNQ0); assay: Inhibition of BCRP (unknown origin) expressed in T8 cells using Bodipy FL-prazosin substrate; assay type: ADME, cell-based
T2 sequence (Q9UNQ0 whole entry): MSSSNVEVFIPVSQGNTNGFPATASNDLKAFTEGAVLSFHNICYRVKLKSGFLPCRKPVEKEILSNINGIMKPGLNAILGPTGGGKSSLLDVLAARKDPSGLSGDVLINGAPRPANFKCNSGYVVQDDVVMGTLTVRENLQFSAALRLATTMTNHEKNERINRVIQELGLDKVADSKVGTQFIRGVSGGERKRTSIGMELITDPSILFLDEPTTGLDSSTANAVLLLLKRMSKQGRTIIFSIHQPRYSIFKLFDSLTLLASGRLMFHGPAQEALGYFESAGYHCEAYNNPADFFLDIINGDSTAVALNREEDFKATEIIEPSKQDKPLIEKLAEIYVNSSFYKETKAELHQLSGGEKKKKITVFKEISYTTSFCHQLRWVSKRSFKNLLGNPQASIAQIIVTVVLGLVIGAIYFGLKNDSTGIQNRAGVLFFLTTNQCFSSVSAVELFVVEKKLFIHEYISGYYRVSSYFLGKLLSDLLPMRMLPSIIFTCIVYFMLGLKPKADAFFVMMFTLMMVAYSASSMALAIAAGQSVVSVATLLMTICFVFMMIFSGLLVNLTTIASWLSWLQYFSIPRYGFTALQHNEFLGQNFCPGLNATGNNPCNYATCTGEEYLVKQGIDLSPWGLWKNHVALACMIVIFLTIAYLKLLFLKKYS
Procedure, shortened: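 BCRP activity in T8 cells, measured with Bodipy FL-prazosin as substrate; IC50 reported.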

[5] = AUC in rat plasma at 25 mg/kg, po after 72 hrs; assay type: ADME, organism-based; set-up: time < 72 hr, dose 25 mg/kg, route oral
Procedure, shortened: (§1)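 Oral dosing as a solution in MEPC: rat 25 mg/kg, dog 1 mg/kg. Blood and plasma collected separately over 0−72 h and AUC computed for each matrix.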

[6] = AUC in dog blood at 1 mg/kg, po after 72 hrs; assay type: ADME, organism-based, Canis lupus familiaris; set-up: time < 72 hr, dose 1 mg/kg, route oral; settings: whole blood; procedure, shortened: as §1
[7] = AUC in dog plasma at 1 mg/kg, po after 72 hrs; assay type: ADME, organism-based, Canis lupus familiaris; set-up: time < 72 hr, dose 1 mg/kg, route oral; procedure, shortened: as §1

Sequence of Peptidyl-prolyl cis-trans isomerase A (P62937 whole entry): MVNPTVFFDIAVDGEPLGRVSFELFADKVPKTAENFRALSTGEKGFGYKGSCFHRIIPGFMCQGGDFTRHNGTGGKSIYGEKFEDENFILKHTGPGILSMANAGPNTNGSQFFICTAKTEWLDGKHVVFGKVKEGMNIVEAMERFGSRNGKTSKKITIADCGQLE
Sequence of ATP-binding cassette sub-family C member 2 (Q92887 whole entry): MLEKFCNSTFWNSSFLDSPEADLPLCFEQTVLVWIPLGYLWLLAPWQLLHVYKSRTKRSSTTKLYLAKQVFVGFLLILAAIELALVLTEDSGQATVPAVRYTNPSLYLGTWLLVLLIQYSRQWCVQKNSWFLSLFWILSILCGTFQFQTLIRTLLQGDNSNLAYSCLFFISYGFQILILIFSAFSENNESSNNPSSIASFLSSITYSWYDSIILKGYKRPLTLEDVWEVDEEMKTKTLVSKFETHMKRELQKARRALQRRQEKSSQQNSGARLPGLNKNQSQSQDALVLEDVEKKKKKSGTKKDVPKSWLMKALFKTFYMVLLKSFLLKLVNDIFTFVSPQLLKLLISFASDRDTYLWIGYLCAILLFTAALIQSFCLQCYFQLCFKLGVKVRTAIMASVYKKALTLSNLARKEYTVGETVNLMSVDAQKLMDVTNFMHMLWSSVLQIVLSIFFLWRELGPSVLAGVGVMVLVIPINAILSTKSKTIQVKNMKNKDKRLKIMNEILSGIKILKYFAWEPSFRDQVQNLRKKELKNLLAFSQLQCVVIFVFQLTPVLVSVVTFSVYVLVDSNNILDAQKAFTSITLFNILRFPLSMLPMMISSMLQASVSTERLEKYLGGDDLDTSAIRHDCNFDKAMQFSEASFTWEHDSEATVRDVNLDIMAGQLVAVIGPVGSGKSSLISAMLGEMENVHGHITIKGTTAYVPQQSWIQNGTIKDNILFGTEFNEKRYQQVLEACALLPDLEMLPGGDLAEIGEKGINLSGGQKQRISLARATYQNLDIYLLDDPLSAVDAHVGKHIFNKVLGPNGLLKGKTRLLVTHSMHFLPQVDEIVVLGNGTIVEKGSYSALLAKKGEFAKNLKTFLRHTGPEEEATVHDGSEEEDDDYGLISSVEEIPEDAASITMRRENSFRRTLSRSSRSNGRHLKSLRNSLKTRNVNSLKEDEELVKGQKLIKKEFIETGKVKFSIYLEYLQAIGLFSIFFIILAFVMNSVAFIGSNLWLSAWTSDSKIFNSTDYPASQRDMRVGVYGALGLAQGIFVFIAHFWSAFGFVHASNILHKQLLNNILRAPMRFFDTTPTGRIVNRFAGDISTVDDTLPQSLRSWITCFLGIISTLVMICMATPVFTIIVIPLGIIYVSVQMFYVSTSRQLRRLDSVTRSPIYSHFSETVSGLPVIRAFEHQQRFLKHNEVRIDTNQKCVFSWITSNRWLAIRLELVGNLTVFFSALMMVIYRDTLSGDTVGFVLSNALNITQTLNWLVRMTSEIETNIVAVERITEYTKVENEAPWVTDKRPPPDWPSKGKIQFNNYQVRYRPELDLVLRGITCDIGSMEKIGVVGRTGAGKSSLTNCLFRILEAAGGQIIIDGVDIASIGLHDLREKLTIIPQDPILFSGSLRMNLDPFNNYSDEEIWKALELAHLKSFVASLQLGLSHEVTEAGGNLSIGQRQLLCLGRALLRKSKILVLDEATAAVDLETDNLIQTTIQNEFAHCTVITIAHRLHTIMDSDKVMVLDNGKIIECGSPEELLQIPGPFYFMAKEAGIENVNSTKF
Sequence of Cytochrome P450 2D6 (P10635 whole entry): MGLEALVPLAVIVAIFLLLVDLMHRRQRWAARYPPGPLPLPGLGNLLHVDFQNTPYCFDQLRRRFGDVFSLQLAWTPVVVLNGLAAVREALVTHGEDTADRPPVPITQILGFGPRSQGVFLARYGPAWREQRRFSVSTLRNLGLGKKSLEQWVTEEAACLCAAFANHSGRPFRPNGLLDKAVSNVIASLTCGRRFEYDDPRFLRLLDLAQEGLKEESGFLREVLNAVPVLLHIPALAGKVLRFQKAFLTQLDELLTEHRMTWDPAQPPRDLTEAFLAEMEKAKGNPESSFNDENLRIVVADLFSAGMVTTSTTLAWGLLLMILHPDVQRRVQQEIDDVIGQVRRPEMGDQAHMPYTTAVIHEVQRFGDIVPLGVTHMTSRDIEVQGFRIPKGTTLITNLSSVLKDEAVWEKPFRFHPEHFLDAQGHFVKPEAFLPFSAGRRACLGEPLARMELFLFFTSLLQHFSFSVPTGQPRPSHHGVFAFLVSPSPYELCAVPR
Sequence of Cytochrome P450 3A4 (P08684 whole entry): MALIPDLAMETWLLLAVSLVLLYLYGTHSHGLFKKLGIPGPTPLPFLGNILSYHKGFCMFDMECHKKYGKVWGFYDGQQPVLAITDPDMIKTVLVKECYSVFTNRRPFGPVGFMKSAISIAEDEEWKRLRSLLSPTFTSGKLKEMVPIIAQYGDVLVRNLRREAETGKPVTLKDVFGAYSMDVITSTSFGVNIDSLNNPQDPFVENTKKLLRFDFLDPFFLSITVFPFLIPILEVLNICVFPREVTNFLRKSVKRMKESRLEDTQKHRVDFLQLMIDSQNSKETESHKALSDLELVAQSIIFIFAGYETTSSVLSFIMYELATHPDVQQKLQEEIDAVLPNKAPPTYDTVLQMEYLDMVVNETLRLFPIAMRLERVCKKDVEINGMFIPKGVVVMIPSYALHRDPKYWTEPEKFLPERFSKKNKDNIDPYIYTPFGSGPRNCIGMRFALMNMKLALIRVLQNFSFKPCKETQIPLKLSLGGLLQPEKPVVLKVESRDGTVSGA
Sequence of Cytochrome P450 2C19 (P33261 whole entry): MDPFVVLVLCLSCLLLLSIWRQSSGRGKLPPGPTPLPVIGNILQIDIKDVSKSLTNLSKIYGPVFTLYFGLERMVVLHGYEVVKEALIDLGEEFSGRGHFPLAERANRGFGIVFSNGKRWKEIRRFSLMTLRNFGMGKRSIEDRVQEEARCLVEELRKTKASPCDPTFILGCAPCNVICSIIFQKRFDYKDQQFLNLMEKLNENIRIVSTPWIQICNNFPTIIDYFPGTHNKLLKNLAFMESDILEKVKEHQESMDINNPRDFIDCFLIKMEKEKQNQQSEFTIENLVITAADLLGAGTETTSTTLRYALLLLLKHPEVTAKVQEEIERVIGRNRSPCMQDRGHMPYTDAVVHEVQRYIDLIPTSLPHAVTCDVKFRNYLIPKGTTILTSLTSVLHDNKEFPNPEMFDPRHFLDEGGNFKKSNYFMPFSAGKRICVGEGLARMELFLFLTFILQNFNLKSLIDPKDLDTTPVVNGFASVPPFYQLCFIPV

Q: Which Kd [1] does the source give for `C/C=C/C[C@@H](C)[C@@H](O)[C@H]1C(=O)N[C@@H](CC)C(=O)N(C)[C@H](C)C(=O)N(C)[C@@H]([C@@H](C)CN2CCN(CCOC)CC2)C(=O)N[C@@H](C(C)C)C(=O)N(C)[C@@H](CC(C)C)C(=O)N[C@@H](C)C(=O)N[C@H](C)C(=O)N(C)[C@@H](CC(C)C)C(=O)N(C)[C@@H](CC(C)C)C(=O)N(C)[C@@H](C(C)C)C(=O)N1C` here?
A: 0.0012 µM

Q: And the IC50 (Cytochrome P450 2C8)?
A: > 40 µM

Q: What about the IC50 (Cytochrome P450 3A4) of the same compound?
A: > 40 µM

Q: And the IC50 (Cytochrome P450 2D6)?
A: > 40 µM

Q: And the IC50 (Cytochrome P450 2C19)?
A: > 40 µM

Q: What about the EC50 (Hepatitis C virus) of the same compound?
A: 0.042 µM

Q: What about the CC50 [2] of the same compound?
A: > 50 µM

Q: And the Ki [3]?
A: 140 µM

Q: What about the IC50 [4] of the same compound?
A: > 25 µM

Q: And the AUC at 72 h [5]?
A: 5.8 µM·h

Q: And the AUC at 72 h [6]?
A: 22.1 µM·h

Q: What about the AUC at 72 h [7] of the same compound?
A: 0.9 µM·h

Q: Which Kd [1] does the source give for `C/C=C/C[C@@H](C)[C@@H](O)[C@H]1C(=O)N[C@@H](CC)C(=O)N(C)[C@H](C)C(=O)N(CC)[C@@H](C(C)C)C(=O)N[C@@H](C(C)C)C(=O)N(C)[C@@H](CC(C)C)C(=O)N[C@@H](C)C(=O)N[C@H](C)C(=O)N(C)[C@@H](CC(C)C)C(=O)N(C)[C@@H](CC(C)C)C(=O)N(C)[C@@H](C(C)C)C(=O)N1C` [ALISPORIVIR] here?
A: 0.0022 µM

Q: What about the EC50 (Hepatitis C virus) of the same compound?
A: 0.116 µM

Q: And the CC50 [2]?
A: > 20 µM

Q: And the Ki [3]?
A: 18 µM

Q: And the IC50 [4]?
A: 2.5 µM

Q: And the AUC at 72 h [5]?
A: 2.3 µM·h

Q: What about the AUC at 72 h [6] of the same compound?
A: 2.19 µM·h

Q: And the AUC at 72 h [7]?
A: 0.4 µM·h
